From PMC5095872 (Chemmedchem, 2016)

How the values were obtained:
[1] = Hepatocyte stability, rat; assay type: in vitro ADME; settings: rat hepatocytes; well-stirred model
[2] = Liver microsome stability, mouse; assay type: in vitro ADME; settings: mouse liver microsomes; well-stirred model
[3] = Liver microsome stability, human; assay type: in vitro ADME; settings: human liver microsomes; well-stirred model
[4] = Hepatocyte stability, dog; assay type: in vitro ADME; settings: dog hepatocytes; well-stirred model
Method in brief: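 Dog hepatocytes. Intrinsic clearance (CLint) was scaled to blood clearance with the well-stirred liver model: CLb = QH×CLint/(QH + CLint). Dog liver blood flow (QH) was 2.1 L h⁻¹ kg⁻¹.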

[5] = Liver microsome stability, dog; assay type: in vitro ADME; settings: dog liver microsomes; well-stirred model
[6] = Liver microsome stability, rat; assay type: in vitro ADME; settings: rat liver microsomes; well-stirred model
[7] = Liver microsome stability, monkey; assay type: in vitro ADME; settings: monkey liver microsomes; well-stirred model
[8] = Hepatocyte stability, monkey; assay type: in vitro ADME; settings: monkey hepatocytes; well-stirred model
[9] = Hepatocyte stability, human; assay type: in vitro ADME; settings: human hepatocytes; well-stirred model
Method in brief: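 Human hepatocytes. Intrinsic clearance (CLint) was converted to blood clearance with the well-stirred hepatic model: CLb = QH×CLint/(QH + CLint). Human liver blood flow (QH) was 1.32 L h⁻¹ kg⁻¹.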

[10] = Caco-2 permeability assay; assay type: in vitro ADME; settings: human
[11] = In vivo pharmacokinetics, rat; settings: male Wistar rat, 0.6 mg kg^−1 p.o.; Cmax,p.o./dose p.o.
[12] = In vivo pharmacokinetics, dog; settings: female Beagle dog, 0.2 mg kg^−1 p.o.; Cmax,p.o./dose p.o.

Compound | Hep stability CL b,Hep [1] [mL/min/kg] | LM stability CL b,LM [2] [mL/min/kg] | LM stability CL b,LM [3] [mL/min/kg] | Hep stability CL b,Hep [4] [mL/min/kg] | LM stability CL b,LM [5] | other results
Cc1ccc2nc(C(N)=O)cc(C(=O)Nc3c(C(F)(F)F)nn(Cc4ccc(C#N)cc4)c3C)c2c1 [Compound 17] | 33.3 | 38.3 | – | – | – | –
Cc1c(NC(=O)c2cc(C(N)=O)nc3cc(F)ccc23)c(C(F)(F)F)nn1Cc1cnc(C#N)cn1 [Compound 57] | 20 | – | 8.83 | – | – | –
Cc1c(NC(=O)c2cc(C(N)=O)nc3cc(F)ccc23)c(C(F)(F)F)nn1Cc1ccc(C#N)cn1 [Compound 54] | 0.67 | 6 | 3.17 | 0.017 | 0.017 mL/min/kg | LM stability CL b,LM [6]: 6.17 mL/min/kg; LM stability CL b,LM [7]: 6.67 mL/min/kg; Hep stability CL b,Hep [8]: 5.33 mL/min/kg; Hep stability CL b,Hep [9]: 0.5 mL/min/kg
Cc1c(NC(=O)c2cc(C(N)=O)nc3ccccc23)c(C(F)(F)F)nn1Cc1ccc(C#N)cc1 [Compound 13] | 30 | 23.3 | 3.5 | 1.83 | 1 mL/min/kg | Papp A→B at 2 h, 2 µM [10]: 7.4 ×10⁻⁶ cm/s
Cc1c(NC(=O)c2cc(C(N)=O)nc3cc(F)ccc23)c(C(C)C)nn1Cc1ccc(C#N)cc1 [Compound 43] | – | – | 14.5 | – | – | –
Cc1c(NC(=O)c2cc(C(N)=O)nc3cc(F)ccc23)c(C(F)(F)F)nn1Cc1ccc(C#N)cc1 [Compound 19, N ^4 ‐[1‐(4‐Cyanobenzyl)‐5‐methyl‐3‐(trifluoromethyl)‐1H‐pyrazol‐4‐yl]‐7‐fluoroquinoline‐2,4‐dicarboxamide] | – | – | 5.33 | 3.33 | stable | C max,norm,p.o. [11]: 0.33 kg L ^−1; LM stability CL b,LM [7]: 12.7 mL/min/kg; C max,norm,p.o. [12]: 0.93 kg L ^−1; Hep stability CL b,Hep [9]: 6.17 mL/min/kg
Cc1c(NC(=O)c2cc(C(F)(F)F)nc3ccc(Br)cc23)c(C(F)(F)F)nn1Cc1ccc(F)cc1 [Compound 12] | 43.3 | 36.7 | – | – | – | –
Cc1ccc2nc(C)cc(C(=O)Nc3c(C)nn(Cc4ccc(F)cc4)c3C)c2c1 [Compound 2] | 61.7 | 66.7 | 20 | – | – | –
Cc1c(NC(=O)c2cc(C(N)=O)nc3cc(F)ccc23)c(C(F)(F)F)nn1Cc1ncc(C#N)cn1 [Compound 58] | 14.8 | – | 3.67 | – | – | –
